Results taken from ChEMBL document CHEMBL3758117, “Discovery of indeno[1,2-b]quinoxaline derivatives as potential anticancer agents” (Eur J Med Chem, 2016).
Active and inactive are the calls of the source. The rule behind the calls is not given here.

Tested on: Escherichia coli
Assay: Binding affinity to Escherichia coli negative supercoiled pBR322 DNA at 10 uM after 12 hrs by ethidium bromide staining based agarose gel electrophoresis
Settings: not given
Summary of the method: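 Negatively supercoiled pBR322 (400 ng) in TE buffer pH 8.0 was incubated with compound at 10 μM for 12 h at room temperature. Loading buffer with sarkosyl was added. Samples were run on 1% agarose at 6 V/cm for 2.5 h in TAE pH 8.5, stained with ethidium bromide and photographed under UV.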

Question: With `CN(C)CCCO/N=C1\c2ccccc2-c2nc3c(CN4CCC(N5CCCCC5)CC4)cccc3nc21.Cl` as the compound, how does the Activity read?
Answer: inactive

Question: Which Activity does the source give for `CN(C)CCNC(=O)c1cccc2nc3c(nc12)-c1ccccc1C3=O` here?
Answer: inactive

Question: Which Activity does the source give for `CN(C)CCCNC(=O)c1cccc2nc3c(nc12)-c1ccccc1C3=O` here?
Answer: inactive

Tested on: MDA-MB-231
Assay: Antiproliferative activity against human MDA-MB-231 cells after 72 hrs by XTT assay
Type: functional, cell-based
Settings: MDA-MB-231, 72 h
Summary of the method: (§1)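 Cells kept as monolayers in DMEM with 10% FBS, penicillin, streptomycin and amphotericin at 37°C, 5% CO2. Seeded at 5 x 10³ cells/well and exposed to compound for 72 h in medium with 10% FBS. XTT plus electron-coupling reagent added, 4 h at 37°C, absorbance read at 492 nm. Percent of control growth uses mean absorbance (n = 3). The 50% value is taken from the linear portion of the curve.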

Question: With `CN(C)CCCO/N=C1\c2ccccc2-c2nc3c(CN4CCC(N5CCCCC5)CC4)cccc3nc21.Cl` as the compound, how does the IC50 read?
Answer: 0.99 µM

Question: Which IC50 does the source give for `CN(C)CCNC(=O)c1cccc2nc3c(nc12)-c1ccccc1C3=O` here?
Answer: 7.29 µM

Question: With `CN(C)CCCNC(=O)c1cccc2nc3c(nc12)-c1ccccc1C3=O` as the compound, how does the IC50 read?
Answer: 7.04 µM

Tested on: not listed separately
Assay: Antiproliferative activity against human H1299 cells after 72 hrs by XTT assay
Type: functional, cell-based
Settings: NCI-H1299, 72 h
Summary of the method: as §1

Question: Which IC50 does the source give for `CN(C)CCCO/N=C1\c2ccccc2-c2nc3c(CN4CCC(N5CCCCC5)CC4)cccc3nc21.Cl` here?
Answer: 5.14 µM

Question: For `CN(C)CCNC(=O)c1cccc2nc3c(nc12)-c1ccccc1C3=O`, which IC50 is on record?
Answer: 8.75 µM

Question: With `CN(C)CCCNC(=O)c1cccc2nc3c(nc12)-c1ccccc1C3=O` as the compound, how does the IC50 read?
Answer: 7.82 µM

Tested on: not listed separately
Assay: Antiproliferative activity against human PC3 cells after 72 hrs by XTT assay
Type: functional, cell-based
Settings: PC-3, 72 h
Summary of the method: as §1

Question: With `CN(C)CCCO/N=C1\c2ccccc2-c2nc3c(CN4CCC(N5CCCCC5)CC4)cccc3nc21.Cl` as the compound, how does the IC50 read?
Answer: 6.12 µM

Question: Which IC50 does the source give for `CN(C)CCNC(=O)c1cccc2nc3c(nc12)-c1ccccc1C3=O` here?
Answer: 11 µM

Question: With `CN(C)CCCNC(=O)c1cccc2nc3c(nc12)-c1ccccc1C3=O` as the compound, how does the IC50 read?
Answer: 10.2 µM

Tested on: not listed separately
Assay: Antiproliferative activity against human HuH7 cells after 72 hrs by XTT assay
Type: functional, cell-based
Settings: Huh-7, 72 h
Summary of the method: as §1

Question: With `CN(C)CCCO/N=C1\c2ccccc2-c2nc3c(CN4CCC(N5CCCCC5)CC4)cccc3nc21.Cl` as the compound, how does the IC50 read?
Answer: 0.82 µM

Question: Which IC50 does the source give for `CN(C)CCNC(=O)c1cccc2nc3c(nc12)-c1ccccc1C3=O` here?
Answer: 7.64 µM

Question: Which IC50 does the source give for `CN(C)CCCNC(=O)c1cccc2nc3c(nc12)-c1ccccc1C3=O` here?
Answer: 7.7 µM

Tested on: MRC5
Assay: Antiproliferative activity against human MRC5 cells after 72 hrs by XTT assay
Type: cell-based
Settings: MRC5, 72 h
Summary of the method: as §1

Question: With `CN(C)CCCO/N=C1\c2ccccc2-c2nc3c(CN4CCC(N5CCCCC5)CC4)cccc3nc21.Cl` as the compound, how does the IC50 read?
Answer: 3.49 µM

Question: For `CN(C)CCNC(=O)c1cccc2nc3c(nc12)-c1ccccc1C3=O`, which IC50 is on record?
Answer: 8.98 µM

Question: Which IC50 does the source give for `CN(C)CCCNC(=O)c1cccc2nc3c(nc12)-c1ccccc1C3=O` here?
Answer: 9.07 µM

Tested on: MRC5
Assay: Selectivity index, ratio of IC50 for human MRC5 cells to IC50 for human MDA-MB-231 cells
Type: functional
Settings: not given

Question: Which “Ratio IC50” value does the source give for `CN(C)CCCO/N=C1\c2ccccc2-c2nc3c(CN4CCC(N5CCCCC5)CC4)cccc3nc21.Cl` here?
Answer: 3.53

Question: Which “Ratio IC50” value does the source give for `CN(C)CCNC(=O)c1cccc2nc3c(nc12)-c1ccccc1C3=O` here?
Answer: 1.23

Question: With `CN(C)CCCNC(=O)c1cccc2nc3c(nc12)-c1ccccc1C3=O` as the compound, how does the “Ratio IC50” value read?
Answer: 1.29

Tested on: not listed separately
Assay: Selectivity index, ratio of IC50 for human MRC5 cells to IC50 for human H1299 cells
Type: functional
Settings: not given

Question: For `CN(C)CCCO/N=C1\c2ccccc2-c2nc3c(CN4CCC(N5CCCCC5)CC4)cccc3nc21.Cl`, which “Ratio IC50” value is on record?
Answer: 0.68

Question: With `CN(C)CCNC(=O)c1cccc2nc3c(nc12)-c1ccccc1C3=O` as the compound, how does the “Ratio IC50” value read?
Answer: 1.03

Question: With `CN(C)CCCNC(=O)c1cccc2nc3c(nc12)-c1ccccc1C3=O` as the compound, how does the “Ratio IC50” value read?
Answer: 1.16

Tested on: MRC5
Assay: Selectivity index, ratio of IC50 for human MRC5 cells to IC50 for human PC3 cells
Type: functional
Settings: not given

Question: For `CN(C)CCCO/N=C1\c2ccccc2-c2nc3c(CN4CCC(N5CCCCC5)CC4)cccc3nc21.Cl`, which “Ratio IC50” value is on record?
Answer: 0.57

Question: With `CN(C)CCNC(=O)c1cccc2nc3c(nc12)-c1ccccc1C3=O` as the compound, how does the “Ratio IC50” value read?
Answer: 0.82

Question: Which “Ratio IC50” value does the source give for `CN(C)CCCNC(=O)c1cccc2nc3c(nc12)-c1ccccc1C3=O` here?
Answer: 0.89

Tested on: Huh-7
Assay: Selectivity index, ratio of IC50 for human MRC5 cells to IC50 for human HuH7 cells
Type: functional
Settings: not given

Question: For `CN(C)CCCO/N=C1\c2ccccc2-c2nc3c(CN4CCC(N5CCCCC5)CC4)cccc3nc21.Cl`, which “Ratio IC50” value is on record?
Answer: 4.26

Question: For `CN(C)CCNC(=O)c1cccc2nc3c(nc12)-c1ccccc1C3=O`, which “Ratio IC50” value is on record?
Answer: 1.18

Question: Which “Ratio IC50” value does the source give for `CN(C)CCCNC(=O)c1cccc2nc3c(nc12)-c1ccccc1C3=O` here?
Answer: 1.18

Biological target: T1, DNA topoisomerase 1 (Homo sapiens) (UniProt P11387)
T1 sequence (whole entry): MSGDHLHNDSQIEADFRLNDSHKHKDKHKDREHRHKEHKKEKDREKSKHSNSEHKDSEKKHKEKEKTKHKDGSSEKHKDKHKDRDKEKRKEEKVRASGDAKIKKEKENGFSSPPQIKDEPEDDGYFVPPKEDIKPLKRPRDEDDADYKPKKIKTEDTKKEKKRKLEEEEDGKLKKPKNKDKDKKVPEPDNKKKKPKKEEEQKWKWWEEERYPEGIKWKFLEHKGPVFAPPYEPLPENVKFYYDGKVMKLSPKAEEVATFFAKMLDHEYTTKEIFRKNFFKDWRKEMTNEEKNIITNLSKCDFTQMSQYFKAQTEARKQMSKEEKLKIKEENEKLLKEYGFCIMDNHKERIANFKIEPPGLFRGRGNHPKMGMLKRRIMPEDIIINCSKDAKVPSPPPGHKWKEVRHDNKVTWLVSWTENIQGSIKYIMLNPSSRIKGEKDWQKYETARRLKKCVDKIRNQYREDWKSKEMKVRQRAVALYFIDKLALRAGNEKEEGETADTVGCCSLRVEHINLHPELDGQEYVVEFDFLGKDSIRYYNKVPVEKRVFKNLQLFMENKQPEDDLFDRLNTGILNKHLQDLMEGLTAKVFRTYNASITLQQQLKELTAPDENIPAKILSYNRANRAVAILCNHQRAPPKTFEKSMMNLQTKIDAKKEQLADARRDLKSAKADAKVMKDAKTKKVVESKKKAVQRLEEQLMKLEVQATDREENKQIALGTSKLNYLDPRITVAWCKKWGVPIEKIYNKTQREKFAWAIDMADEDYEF
Assay: Inhibition of human DNA topoisomerase 1-mediated relaxation of supercoiled pBR322 DNA at 100 uM after 30 mins by ethidium bromide staining based agarose gel electrophoresis
Settings: not given
Summary of the method: (§2)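 Human topo I or topo II (2 units) was reacted with 0.2 μg supercoiled pBR322 in 20 μl Tris-HCl pH 7.5 containing KCl, DTT, EDTA, MgCl2 and BSA, with DMSO held at 0.5%, for 30 min at 37°C. The reaction was stopped with SDS. Samples were run on 1% agarose in Tris-acetate/EDTA at 1.5 V/cm for 2-3 h and stained with ethidium bromide. Relaxation was quantified by densitometry of the supercoiled band area.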

Question: Which “topoisomerase 1 inhibition (active/inactive)” value does the source give for `CN(C)CCCO/N=C1\c2ccccc2-c2nc3c(CN4CCC(N5CCCCC5)CC4)cccc3nc21.Cl` here?
Answer: Active

Question: Which “topoisomerase 1 inhibition (active/inactive)” value does the source give for `CN(C)CCNC(=O)c1cccc2nc3c(nc12)-c1ccccc1C3=O` here?
Answer: Active

Question: With `CN(C)CCCNC(=O)c1cccc2nc3c(nc12)-c1ccccc1C3=O` as the compound, how does the “topoisomerase 1 inhibition (active/inactive)” value read?
Answer: Active

Biological target: T1, DNA topoisomerase 1 (Homo sapiens)
Assay: Inhibition of human DNA topoisomerase 1-mediated relaxation of supercoiled pBR322 DNA at 10 uM after 30 mins by ethidium bromide staining based agarose gel electrophoresis
Settings: not given
Summary of the method: as §2

Question: With `CN(C)CCCO/N=C1\c2ccccc2-c2nc3c(CN4CCC(N5CCCCC5)CC4)cccc3nc21.Cl` as the compound, how does the inhibition read?
Answer: Active

Question: With `CN(C)CCNC(=O)c1cccc2nc3c(nc12)-c1ccccc1C3=O` as the compound, how does the inhibition read?
Answer: Active

Question: Which inhibition does the source give for `CN(C)CCCNC(=O)c1cccc2nc3c(nc12)-c1ccccc1C3=O` here?
Answer: inactive

Biological target: DNA topoisomerase 2-alpha (Homo sapiens) (UniProt P11388)
Sequence (P11388 whole entry): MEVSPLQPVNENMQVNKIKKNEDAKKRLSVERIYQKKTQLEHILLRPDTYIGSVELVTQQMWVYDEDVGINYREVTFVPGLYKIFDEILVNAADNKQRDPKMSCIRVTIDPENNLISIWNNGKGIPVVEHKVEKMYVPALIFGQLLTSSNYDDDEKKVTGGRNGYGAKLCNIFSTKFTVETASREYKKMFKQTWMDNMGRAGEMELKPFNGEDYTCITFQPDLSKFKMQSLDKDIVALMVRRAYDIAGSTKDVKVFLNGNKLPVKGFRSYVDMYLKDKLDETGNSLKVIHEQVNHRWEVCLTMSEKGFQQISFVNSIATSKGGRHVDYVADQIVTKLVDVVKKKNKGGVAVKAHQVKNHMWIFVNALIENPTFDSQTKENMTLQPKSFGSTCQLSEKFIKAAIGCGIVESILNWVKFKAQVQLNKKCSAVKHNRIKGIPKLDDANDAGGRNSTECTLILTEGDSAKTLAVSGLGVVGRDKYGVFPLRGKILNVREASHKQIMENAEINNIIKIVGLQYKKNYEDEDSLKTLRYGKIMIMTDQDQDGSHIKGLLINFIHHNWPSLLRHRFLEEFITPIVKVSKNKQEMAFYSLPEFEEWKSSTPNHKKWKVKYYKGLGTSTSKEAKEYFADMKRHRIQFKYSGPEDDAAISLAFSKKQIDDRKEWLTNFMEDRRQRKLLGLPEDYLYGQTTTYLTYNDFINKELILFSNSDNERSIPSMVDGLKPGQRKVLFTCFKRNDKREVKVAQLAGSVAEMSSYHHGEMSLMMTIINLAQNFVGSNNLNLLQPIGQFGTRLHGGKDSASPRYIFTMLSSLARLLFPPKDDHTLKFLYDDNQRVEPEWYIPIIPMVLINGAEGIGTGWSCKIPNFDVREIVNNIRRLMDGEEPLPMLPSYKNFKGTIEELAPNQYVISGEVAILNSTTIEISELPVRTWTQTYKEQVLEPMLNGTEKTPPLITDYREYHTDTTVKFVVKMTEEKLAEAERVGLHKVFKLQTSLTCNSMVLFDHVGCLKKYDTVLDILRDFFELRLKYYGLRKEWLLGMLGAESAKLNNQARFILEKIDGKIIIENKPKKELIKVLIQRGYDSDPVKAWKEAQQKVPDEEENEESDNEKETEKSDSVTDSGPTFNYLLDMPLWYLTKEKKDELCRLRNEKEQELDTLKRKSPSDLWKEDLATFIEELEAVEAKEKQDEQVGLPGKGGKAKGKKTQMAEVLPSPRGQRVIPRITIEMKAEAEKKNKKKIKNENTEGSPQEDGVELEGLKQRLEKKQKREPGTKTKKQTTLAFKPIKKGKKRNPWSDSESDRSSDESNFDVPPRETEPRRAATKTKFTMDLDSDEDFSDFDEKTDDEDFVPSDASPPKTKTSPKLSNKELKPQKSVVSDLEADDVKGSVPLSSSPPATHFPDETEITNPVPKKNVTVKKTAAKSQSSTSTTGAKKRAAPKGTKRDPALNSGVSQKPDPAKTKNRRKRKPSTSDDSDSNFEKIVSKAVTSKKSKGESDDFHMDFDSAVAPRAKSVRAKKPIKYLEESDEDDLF
Assay: Inhibition of human DNA topoisomerase 2-mediated relaxation of supercoiled pBR322 DNA at 100 uM after 30 mins by ethidium bromide staining based agarose gel electrophoresis
Settings: not given
Summary of the method: as §2

Question: With `CN(C)CCCO/N=C1\c2ccccc2-c2nc3c(CN4CCC(N5CCCCC5)CC4)cccc3nc21.Cl` as the compound, how does the “inhibition call (active/not active)” value read?
Answer: Active

Question: With `CN(C)CCNC(=O)c1cccc2nc3c(nc12)-c1ccccc1C3=O` as the compound, how does the “inhibition call (active/not active)” value read?
Answer: Active

Question: For `CN(C)CCCNC(=O)c1cccc2nc3c(nc12)-c1ccccc1C3=O`, which “inhibition call (active/not active)” value is on record?
Answer: Active

Biological target: DNA topoisomerase 2-alpha (Homo sapiens) (UniProt P11388)
Assay: Inhibition of human DNA topoisomerase 2-mediated relaxation of supercoiled pBR322 DNA at 10 uM after 30 mins by ethidium bromide staining based agarose gel electrophoresis
Settings: not given
Summary of the method: as §2

Question: With `CN(C)CCCO/N=C1\c2ccccc2-c2nc3c(CN4CCC(N5CCCCC5)CC4)cccc3nc21.Cl` as the compound, how does the “topoisomerase 2 inhibition (active/not active)” value read?
Answer: inactive

Question: For `CN(C)CCNC(=O)c1cccc2nc3c(nc12)-c1ccccc1C3=O`, which “topoisomerase 2 inhibition (active/not active)” value is on record?
Answer: inactive

Question: For `CN(C)CCCNC(=O)c1cccc2nc3c(nc12)-c1ccccc1C3=O`, which “topoisomerase 2 inhibition (active/not active)” value is on record?
Answer: inactive
